The source made the active and inactive calls.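 The calls were made as follows, unless noted: active = viability at or below 30% in both replicate assays; inconclusive = viability at or below 30% in just one of the two assays; inactive = the rest.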
Tests used:
[1] = Her2 expression decrease, cell viability multiplex – SKBR3 breast tumor cells, AlphaScreen, ATP viability, primary screen (AID 461;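 active = Her2 level under about 52% in both replicate screens, with viability over 70% of control, limit read from the data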;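 as to Her2 level: lower value means less Her2 protein in the cells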;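 as to viability: percent of carrier control wells set as 100% viability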); details: SKBR3 Her2 protein level, 18-24 h, measured here: SKBR3 viability, ATP luminescence, at 10 µM
[2] = molecular target: Receptor tyrosine-protein kinase erbB-2 (Homo sapiens) (UniProt P04626); experiment: as above; details: 18-24 h, at 10 µM, stronger effect = lower value
[3] = reduced viability of SK-BR-3 breast cancer cells – cell-based, 24 h, human, pilot screen (AID 572;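 active = viability at or below 10% of carrier control in both of two separate runs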;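 also: compound exposure lasted between 18 and 24 h rather than exactly 24 h; 100% = carrier-treated control wells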); details: SK-BR-3 viability, CellTiter-Glo luminescence, at 10 µM, stronger effect = lower value
[4] = HUVEC growth inhibition – cell-based, human, primary screen (AID 575); details: HUVEC proliferation, CellTiter-Glo luminescence, 72 h; at 10 µM; stronger effect = lower value;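 also: 100% = median of untreated cell wells with 0.1% DMSO on each plate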
In short: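 system = HUVEC primary cells | amount = 1250 cells/well | buffer or medium = supplemented EBM, 2% fetal bovine serum | dosing = single-point 10 µM, DMSO 0.1% final | times = 72 h compound incubation | detection = CTG luminescence | read-out = % viability relative to median vehicle-well signal on each plate | control set = vehicle and MePR control wells | format = collagen-coated 384-well format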

[5] = H69AR cell proliferation blockers – human, duplicate replicates, primary screen (AID 580;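 active = viability at or under a set limit in both replicates, limit being median viability minus 3 SD, cut at about 48% in these data, passing the limit was not always enough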;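 also: 100% = mean luminescence of untreated wells and 0% = no signal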); details: H69AR lung tumor cells viability, ATP luminescence, 72 h; at 10 µM; stronger effect = lower value
[6] = MRP1 drug-resistance reversers in H69AR cells – cell-based, doxorubicin co-treatment, pilot screen (AID 601;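 active = viability loss from added drug above about 55%, and viability with drug at most 40%, in both replicates, limit read from the data, passing the limit was not always enough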); details: CellTiter-Glo, 72 h, at 10 µM; for differential viability (reversal): stronger effect = higher value
[7] = yeast transport mutant growth inhibition pilot in 384-well plates, post-Golgi transport modulator project (AID 636; in the data active = inhibition above about 31%); details: absorbance 615 nm, about 18 h, stronger effect = higher value
[8] = growth suppression of yeast trafficking mutant, preliminary HTS, modulators of trafficking downstream of Golgi apparatus project, 1536-format plate, OD 615 nm (AID 637; in the data active = inhibition above about 30%); details: yeast transport mutant growth, absorbance 615 nm, 18 h; stronger effect = higher value
[9] = H69AR cells + 2 uM doxorubicin, measured here: viability with 2 uM doxorubicin, stronger effect = lower value
[10] = H69AR cells, compound alone cytotoxicity

Receptor tyrosine-protein kinase erbB-2 (Homo sapiens), sequence (P04626 whole entry, looked up): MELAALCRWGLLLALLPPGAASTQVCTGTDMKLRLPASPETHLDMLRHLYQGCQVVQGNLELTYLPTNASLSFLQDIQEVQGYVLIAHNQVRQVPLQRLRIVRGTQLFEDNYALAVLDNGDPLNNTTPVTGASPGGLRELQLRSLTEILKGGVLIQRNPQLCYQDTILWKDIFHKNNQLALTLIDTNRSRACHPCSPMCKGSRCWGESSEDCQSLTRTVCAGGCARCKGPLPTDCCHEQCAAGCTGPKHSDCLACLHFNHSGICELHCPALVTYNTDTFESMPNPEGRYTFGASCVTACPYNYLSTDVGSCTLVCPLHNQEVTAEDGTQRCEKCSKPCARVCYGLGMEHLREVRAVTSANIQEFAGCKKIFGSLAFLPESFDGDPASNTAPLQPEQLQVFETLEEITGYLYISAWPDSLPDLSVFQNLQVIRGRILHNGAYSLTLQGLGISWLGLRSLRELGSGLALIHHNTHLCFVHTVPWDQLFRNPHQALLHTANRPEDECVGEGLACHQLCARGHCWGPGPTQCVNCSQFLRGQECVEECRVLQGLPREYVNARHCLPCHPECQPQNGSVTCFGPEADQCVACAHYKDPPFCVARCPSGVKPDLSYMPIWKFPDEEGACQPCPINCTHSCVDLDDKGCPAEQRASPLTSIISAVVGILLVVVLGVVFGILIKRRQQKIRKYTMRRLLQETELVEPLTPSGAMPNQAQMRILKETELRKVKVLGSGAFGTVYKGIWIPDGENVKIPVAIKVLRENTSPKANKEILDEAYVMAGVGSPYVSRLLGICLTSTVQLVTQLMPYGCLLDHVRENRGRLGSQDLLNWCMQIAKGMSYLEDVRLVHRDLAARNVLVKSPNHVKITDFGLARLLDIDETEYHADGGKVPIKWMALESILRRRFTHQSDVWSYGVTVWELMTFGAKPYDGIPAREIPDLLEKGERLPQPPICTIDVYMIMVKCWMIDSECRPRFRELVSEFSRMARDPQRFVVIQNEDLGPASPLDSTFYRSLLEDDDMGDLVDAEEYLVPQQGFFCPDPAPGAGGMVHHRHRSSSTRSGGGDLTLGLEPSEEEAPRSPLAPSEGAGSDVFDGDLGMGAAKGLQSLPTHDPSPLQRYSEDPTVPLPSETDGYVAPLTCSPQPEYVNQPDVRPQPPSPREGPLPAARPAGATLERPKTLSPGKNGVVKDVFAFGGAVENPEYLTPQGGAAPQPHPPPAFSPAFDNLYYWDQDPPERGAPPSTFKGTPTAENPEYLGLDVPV

SMILES	viability [1] [%]	Her2 level [2]	viability [3]	viability [4]	viability [5]	differential viability (reversal) ([6]; H69AR cells + 2 uM doxorubicin)	viability [6, 9] [%]	viability [6, 10] [%]	inhibition [7]	inhibition [8]
COC(=O)/C=c1\sc2ncnn2c1=O	95	97.5% (inactive)	95% (inactive)	72.5% (inactive)	78.7% (inactive)	-3.79% (inactive)	82.5	78.7	1.62% (inactive)	4.92% (inactive)
Cc1ccc(-c2nc3cc(N)ccc3o2)cc1	104	115% (inactive)	104% (inactive)	72.6% (inactive)	79.9% (inactive)	-1.81% (inactive)	81.7	79.9	-2.82% (inactive)	-2.17% (inactive)
C/C(N)=C(/C#N)C(=O)COC(=O)c1cc(S(=O)(=O)N2CCCCC2)ccc1C	88.5	79.5% (inactive)	88.5% (inactive)	82.2% (inactive)	95.8% (inactive)	0.98% (inactive)	94.8	95.8	0.38% (inactive)	-3.83% (inactive)
Cc1ccc(-n2nnnc2SCC(=O)N2CCc3ccccc3C2)cc1	113	82.5% (inactive)	113% (inactive)	99.9% (inactive)	82.1% (inactive)	-8.77% (inactive)	90.8	82.1	-2.5% (inactive)	0.48% (inactive)
COc1ccc(CCNc2oc(-c3ccco3)nc2C#N)cc1	95	81.5% (inactive)	95% (inactive)	96.7% (inactive)	94.6% (inactive)	-3.7% (inactive)	98.3	94.6	-3.07% (inactive)	3.93% (inactive)
COCCN(CCOC)C(=O)c1sc2nc(-c3ccccc3)cn2c1C	93	78% (inactive)	93% (inactive)	82.4% (inactive)	93.1% (inactive)	10.4% (inactive)	82.7	93.1	-3.82% (inactive)	-5% (inactive)
CCCn1c(SCC(=O)Nc2cc(C)on2)nc2c1c(=O)n(C)c(=O)n2C	100	118% (inactive)	100% (inactive)	87% (inactive)	100% (inactive)	15.7% (inactive)	84.6	100	0% (inactive)	-4.19% (inactive)
COc1ccc(C(C(C(=O)c2cccs2)N2CCOCC2)N2CCOCC2)cc1OC (stereo not given)	102	112% (inactive)	102% (inactive)	84.3% (inactive)	102% (inactive)	4.94% (inactive)	96.6	102	-1.97% (inactive)	0% (inactive)
COc1ccccc1CNS(=O)(=O)c1cccc(S(=O)(=O)N2CCOCC2)c1	91.5	101% (inactive)	91.5% (inactive)	81.6% (inactive)	91.7% (inactive)	3.38% (inactive)	88.3	91.7	-3.2% (inactive)	-1.48% (inactive)
Fc1cccc2sc(Nc3nnc(-c4ccco4)o3)nc12	109	37% (active)	109% (inactive)	57.3% (inactive)	41.2% (active)	-21.4% (inactive)	62.6	41.2	-0.4% (inactive)	0% (inactive)
O=S(=O)(Nc1cccnc1)c1ccc2c(c1)OCCO2	91.5	92% (inactive)	91.5% (inactive)	99.7% (inactive)	104% (inactive)	12.1% (inactive)	91.9	104	-6.97% (inactive)	3.17% (inactive)
O=C1CCC(c2ccccc2)N1C(=O)c1cccnc1 (stereo not given)	129	95.5% (inactive)	129% (inactive)	105% (inactive)	98.8% (inactive)	8.63% (inactive)	90.2	98.8	-6.58% (inactive)	-4.29% (inactive)
CC(=O)c1ccc(NC(=O)c2cc(CC(C)C)on2)cc1	93	114% (inactive)	93% (inactive)	120% (inactive)	89.2% (inactive)	-1.95% (inactive)	91.1	89.2	6.15% (inactive)	-8.67% (inactive)
COCCn1c(=O)[nH]c2cc(C(=O)N3CCN(Cc4ccc5c(c4)OCO5)CC3)ccc2c1=O	93.5	106% (inactive)	93.5% (inactive)	117% (inactive)	93.1% (inactive)	-1.86% (inactive)	94.9	93.1	1.47% (inactive)	9.34% (inactive)
CN(C)Cc1c(O)ccc2oc(Cc3ccccc3)cc12	90	86% (inactive)	90% (inactive)	91.2% (inactive)	91% (inactive)	11% (inactive)	80	91	-6.67% (inactive)	-2.42% (inactive)
O=C(NCc1ccc2c(c1)OCO2)c1ccc(NS(=O)(=O)c2ccc3c(c2)OCCO3)cc1	102	84.5% (inactive)	102% (inactive)	85.2% (inactive)	106% (inactive)	15.4% (inactive)	90.9	106	-8.11% (inactive)	-3.65% (inactive)

SMILES	viability [1] [%]	Her2 level [2]	viability [3]	viability [4]	viability [5]	differential viability (reversal) ([6]; H69AR cells + 2 uM doxorubicin)	viability [6, 9] [%]	viability [6, 10] [%]	inhibition [7]	inhibition [8]
Cc1nc(SC2C=CS(=O)(=O)C2)n[nH]1 (stereo not given)	104	88% (inactive)	104% (inactive)	99.7% (inactive)	86.3% (inactive)	-13.9% (inactive)	100	86.3	-7.07% (inactive)	3.11% (inactive)
CCOC(=O)N1CCC(N2C(=O)c3ccccc3C2Nc2cccnc2)CC1 (stereo not given)	91.5	104% (inactive)	91.5% (inactive)	112% (inactive)	85.7% (inactive)	0.11% (inactive)	85.6	85.7	-2.05% (inactive)	-3% (inactive)
COc1ccc(S(=O)(=O)NCCOc2ccccc2)cc1OC	94	90.5% (inactive)	94% (inactive)	97.7% (inactive)	91.5% (inactive)	-2.55% (inactive)	94.1	91.5	6.76% (inactive)	2.3% (inactive)
O=C1c2ccccc2-c2nc3ncnn3c(-c3ccccc3)c21	93.5	105% (inactive)	93.5% (inactive)	103% (inactive)	102% (inactive)	8.68% (inactive)	93.2	102	1.97% (inactive)	-3.45% (inactive)
CCOc1ccccc1C(=O)NCC(=O)OCC(=O)N1C(C)CCCC1C (stereo not given)	98.5	89% (inactive)	98.5% (inactive)	102% (inactive)	103% (inactive)	9.78% (inactive)	93.4	103	-3.77% (inactive)	-3.02% (inactive)
O=c1[nH]c2ccc(S(=O)(=O)N3CCN(C4CCCCC4)CC3)cc2[nH]c1=O	90.5	104% (inactive)	90.5% (inactive)	91.8% (inactive)	103% (inactive)	9.67% (inactive)	93.7	103	0.92% (inactive)	-12.6% (inactive)
CCOC(=O)CSc1nc2ccccc2n1CC(=O)N1CCN(c2ccccc2)CC1	93.5	99.5% (inactive)	93.5% (inactive)	87.2% (inactive)	89.9% (inactive)	2.73% (inactive)	87.1	89.9	-1.3% (inactive)	-4.92% (inactive)
CC(=O)Nc1ccc(-c2nn[nH]n2)cc1Cl	87	89% (inactive)	87% (inactive)	104% (inactive)	104% (inactive)	8.39% (inactive)	95.6	104	-1.6% (inactive)	-2.9% (inactive)
Cc1ccc2c(c1)c1c3n2CC(=C2C(=O)OC(C)(C)OC2=O)NC3CCC1 (stereo not given)	103	73% (inactive)	103% (inactive)	73.1% (inactive)	94.6% (inactive)	9.35% (inactive)	85.3	94.6	-4.67% (inactive)	-4.59% (inactive)
CC(C)Oc1cccc(-c2cc(C(=O)N3CCN(S(C)(=O)=O)CC3)c3ccccc3n2)c1	90.5	94% (inactive)	90.5% (inactive)	64% (inactive)	65.7% (inactive)	-9.72% (inactive)	75.4	65.7	-1.84% (inactive)	-6.03% (inactive)
O=C1c2ccccc2C(=O)N1CCCn1nnc(-c2ccc(N3CCOCC3)cc2)n1	110	90.5% (inactive)	110% (inactive)	103% (inactive)	95.9% (inactive)	0.795% (inactive)	95.1	95.9	-4.53% (inactive)	-4.43% (inactive)
CCS(=O)(=O)N1CCC(C(=O)NC2CCCCC2)CC1	113	99% (inactive)	113% (inactive)	92.7% (inactive)	97.4% (inactive)	11.3% (inactive)	86.1	97.4	1.84% (inactive)	3.28% (inactive)
CC(C)Cc1n[nH]c(=O)[nH]1	118	115% (inactive)	118% (inactive)	93.9% (inactive)	98.4% (inactive)	9.75% (inactive)	88.7	98.4	-6.93% (inactive)	-9.84% (inactive)
CC(C)(C)c1ccc(-c2nnc(SCCC#N)n2C2CCCC2)cc1	73.5	98.5% (inactive)	73.5% (inactive)	65.7% (inactive)	78.8% (inactive)	18.4% (inactive)	60.5	78.8	-4.32% (inactive)	-4.1% (inactive)
O=C(CCNC(=O)Cn1ccc2ccccc2c1=O)NCCN1CCN(c2ccccc2F)CC1	96	92% (inactive)	96% (inactive)	99.2% (inactive)	88.1% (inactive)	9.11% (inactive)	79	88.1	-4.87% (inactive)	-1.45% (inactive)
Cn1cccc1Cc1nnc(SCC(=O)Nc2ccccc2F)n1CCc1ccccc1	78.5	91% (inactive)	78.5% (inactive)	89.4% (inactive)	83.7% (inactive)	1.68% (inactive)	82.1	83.7	1.15% (inactive)	2.67% (inactive)
